Experimental data reported in ChEMBL document CHEMBL1156985 (Bioorg Med Chem Lett, 2010).

Legend:
[1] = Inhibition of gamma secretase-mediated Abeta40 production
Mus musculus [2] = assay: Inhibition of Abeta40 production in CRND8 mouse plasma at 30 mg/kg, po after 3 hrs; assay type: functional
Summary of the method: (§1)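 CRND8 transgenic mice were given a single oral dose of 30 mg/kg. Abeta40 was measured in plasma and brain cortex at 3 h, or at 6 h, after dosing. Results are expressed as percent inhibition of Abeta40.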

[3] = Inhibition of gamma secretase-mediated Abeta40 production by cell based assay
Summary of the method: (§2)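 Cell-based assay measuring secreted Abeta40 and Abeta42. IC50 values are the means of two experiments.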

[4] = Inhibition of gamma secretase-mediated Abeta42 production by cell based assay; summary of the method: as §2
Mus musculus [5] = assay: Inhibition of Abeta40 production in CRND8 mouse brain cortex at 30 mg/kg, po after 3 hrs; assay type: functional; summary of the method: as §1
[6] = AUC in CRND8 mouse; assay type: ADME, organism-based; parameters: concentration or dose not given beside the values; conditions: plasma
Mus musculus [7] = assay: Inhibition of Abeta40 production in CRND8 mouse brain cortex at 30 mg/kg, po after 6 hrs; assay type: functional; summary of the method: as §1
Cytochrome P450 3A4 = Cytochrome P450 3A4 (Homo sapiens, UniProt P08684); assay: Inhibition of CYP3A4 preincubated for 30 mins; assay type: ADME
Mus musculus [8] = assay: Inhibition of Abeta40 production in CRND8 mouse plasma at 30 mg/kg, po after 6 hrs; assay type: functional; summary of the method: as §1
Mus musculus [9] = assay: Gastrointestinal toxicity in CRND8 mouse at 30 mg/kg, po after 3 hrs; assay type: organism-based; parameters: dose 30 mg/kg, route oral; conditions: in vivo

Chain of Cytochrome P450 3A4 (P08684 whole entry): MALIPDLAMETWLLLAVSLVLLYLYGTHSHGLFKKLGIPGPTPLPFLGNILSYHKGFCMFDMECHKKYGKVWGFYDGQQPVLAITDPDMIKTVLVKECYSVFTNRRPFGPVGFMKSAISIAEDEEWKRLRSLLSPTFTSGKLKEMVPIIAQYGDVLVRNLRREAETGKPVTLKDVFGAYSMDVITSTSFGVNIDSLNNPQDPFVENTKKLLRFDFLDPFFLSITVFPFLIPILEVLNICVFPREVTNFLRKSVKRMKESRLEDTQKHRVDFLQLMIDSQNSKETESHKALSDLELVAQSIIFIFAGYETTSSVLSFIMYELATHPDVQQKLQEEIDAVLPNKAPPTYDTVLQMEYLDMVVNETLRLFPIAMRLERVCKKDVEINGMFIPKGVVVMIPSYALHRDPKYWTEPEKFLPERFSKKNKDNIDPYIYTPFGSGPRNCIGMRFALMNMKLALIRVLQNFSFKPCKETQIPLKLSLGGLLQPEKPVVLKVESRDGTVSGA

Structure (SMILES) | IC50 [1] | IC50 [3] | IC50 [4] | also measured
O=S(=O)(N[C@@H]1CC[C@@]2(S(=O)(=O)c3ccc(Cl)cc3)c3c(F)ccc(F)c3OC[C@H]2C1)c1ccccn1 | 7.6 nM | 68 nM | 26 nM | inhibition in vivo at 30 mg/kg (Mus musculus [2]): 19%
COC[C@H]1COc2c(F)ccc(F)c2[C@@]1(C)S(=O)(=O)c1ccc(Cl)cc1 (relative stereo) | 270 nM | – | – | –
CC[C@@H]1C[C@](CC)(S(=O)(=O)c2ccc(Cl)cc2)c2c(F)ccc(F)c2O1 (relative stereo) | 830 nM | – | – | –
O=S(=O)(c1ccc(Cl)cc1)C12CCC(O)CC1COc1c(F)ccc(F)c12 (racemic) | 28 nM | 25 nM | 18 nM | inhibition in vivo at 30 mg/kg (Mus musculus [2]): 44%; inhibition in vivo at 30 mg/kg (Mus musculus [5]): 55%; AUC [6]: 164 ng·h/mL
O=S(=O)(N[C@@H]1CC[C@@]2(S(=O)(=O)c3ccc(Cl)cc3)c3c(F)ccc(F)c3OC[C@H]2C1)C1CC1 | 8.4 nM | 9.3 nM | 4.3 nM | inhibition in vivo at 30 mg/kg (Mus musculus [7]): 58%; IC50 (Cytochrome P450 3A4): > 30000 nM; AUC [6]: 1910 ng·h/mL; inhibition in vivo at 30 mg/kg (Mus musculus [8]): 80%
C[C@H]1COc2c(F)ccc(F)c2[C@@]1(C)S(=O)(=O)c1ccc(Cl)cc1 (relative stereo) | 110 nM | – | – | –
CC(=O)NC1CCC2(S(=O)(=O)c3ccc(Cl)cc3)c3c(F)ccc(F)c3OCC2C1 (racemic) | 107 nM | 145 nM | 107 nM | AUC [6]: 1720 ng·h/mL
NC1CCC2(S(=O)(=O)c3ccc(Cl)cc3)c3c(F)ccc(F)c3OCC2C1 (racemic) | 1700 nM | – | – | –
C[C@H]1COc2c(F)ccc(F)c2[C@@H]1S(=O)(=O)c1ccc(Cl)cc1 (relative stereo) | 64 nM | – | – | –
CCC1(S(=O)(=O)c2ccc(Cl)cc2)CC(CO)Oc2c(F)ccc(F)c21 (mixture of isomers) | 620 nM | – | – | –
CCC1(S(=O)(=O)c2ccc(Cl)cc2)CCOc2c(F)ccc(F)c21 (racemic) | 72 nM | – | – | –
O=S(=O)(c1ccc(Cl)cc1)C1CCOc2c(F)ccc(F)c21 (racemic) | 1600 nM | – | – | –
C[C@@H]1C[C@](C)(S(=O)(=O)c2ccc(Cl)cc2)c2c(F)ccc(F)c2O1 (relative stereo) | 1200 nM | – | – | –
CC1(S(=O)(=O)c2ccc(Cl)cc2)CCOc2c(F)ccc(F)c21 (racemic) | 808 nM | – | – | –
O=C1CCC2(S(=O)(=O)c3ccc(Cl)cc3)c3c(F)ccc(F)c3OCC2C1 (racemic) | 13 nM | 17 nM | 12 nM | inhibition in vivo at 30 mg/kg (Mus musculus [2]): 19%; IC50 (Cytochrome P450 3A4): 1200 nM; AUC [6]: 60 ng·h/mL
O=S(=O)(c1ccc(Cl)cc1)[C@H]1c2c(F)ccc(F)c2OC[C@@H]1CO (relative stereo) | 510 nM | – | – | –
O=S(=O)(N[C@@H]1CC[C@@]2(S(=O)(=O)c3ccc(Cl)cc3)c3c(F)ccc(F)c3OC[C@H]2C1)C(F)(F)F | 27.1 nM | 108 nM | 46 nM | inhibition in vivo at 30 mg/kg (Mus musculus [2]): 90%; inhibition in vivo at 30 mg/kg (Mus musculus [5]): 42%; IC50 (Cytochrome P450 3A4): > 30000 nM; AUC [6]: 5050 ng·h/mL; Activity (Mus musculus [9]): Non-toxic
